The source of these data is ChEMBL document CHEMBL1146361, “Studies on acyclic pyrimidines as inhibitors of mycobacteria” (Bioorg Med Chem, 2007).

In general, Inhibition refers to how much of the control response was suppressed. Broadly, the inhibition is the change of the read-out against control, counted positive when it falls.

Assay [1] concerns Mycobacterium tuberculosis. In words: Antimycobacterial activity against Mycobacterium bovis BCG by MABA. Format: functional, variant bovis BCG. A digest of the protocol:
(§1)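 Compounds in DMSO (100× highest final concentration), diluted in 7H9GC; tested at 100, 50, 10 and 1 µg/mL in triplicate, three experiments. Frozen inoculum diluted in 7H9GC. Read visually and spectrophotometrically. […], mean given. Visual MIC = lowest concentration preventing blue-to-pink change.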

The test system of assay [2] is Mycobacterium tuberculosis. Put plainly: Antimycobacterial activity against Mycobacterium bovis BCG at 50 ug/mL after 24 to 48 hrs by MABA. The conditions noted are these: variant bovis BCG. In kind it is functional. The method in brief:
as §1

The subject of assay [3] is Mycobacterium tuberculosis. Put plainly: Antimycobacterial activity against Mycobacterium bovis BCG at 100 ug/mL after 24 to 48 hrs by MABA. The conditions noted are these: variant bovis BCG. Format: functional. A digest of the protocol:
as §1
A general note: Resazurin is reduced to fluorescent resorufin, in cell work by metabolically active cells.

The test system of assay [4] is Mycobacterium tuberculosis. Put plainly: Antimycobacterial activity against Mycobacterium bovis BCG at 10 ug/mL after 24 to 48 hrs by MABA. Format: functional. As to conditions: variant bovis BCG. The method in brief: as §1
Assay [5] concerns Mycobacterium tuberculosis. Put plainly: Antimycobacterial activity against Mycobacterium bovis BCG at 1 ug/mL after 24 to 48 hrs by MABA. In kind it is functional. The conditions noted are these: variant bovis BCG. The method in brief: as §1

As for `O=c1[nH]c(=O)n(COCCO)cc1Cl`, the Inhibition in assay [1] is 0%.
Still for that read-out and setting: the figure for `O=c1ccn(COCCO)c(=O)[nH]1` is 0%; for `Cc1cn(COCCO)c(=O)[nH]c1=O` it is 0%.
The same measure, in the same setting: the figure for `[N-]=[N+]=NC(CI)c1cn(COC(CO)CO)c(=O)[nH]c1=O` (stereo unspecified) is 0%; for `[N-]=[N+]=NC(CBr)c1cn(COC(CO)CO)c(=O)[nH]c1=O` (stereo unspecified) it is 0%.
In assay [2], `[N-]=[N+]=NC(CI)c1cn(COCCO)c(=O)[nH]c1=O` (stereo unspecified) gave an inhibition at 50 µg/mL of 50%. Besides, in assay [3], the inhibition at 100 µg/mL worked out at 50%.
The compound `[N-]=[N+]=NC(CBr)c1cn(COCCO)c(=O)[nH]c1=O` (stereo unspecified) registered an inhibition at 50 µg/mL in assay [2] of 100%.
For the compound `O=c1[nH]c(=O)n(COCCO)cc1I`, the Inhibition in assay [1] is reported as 0%.
Turning to `Nc1cn(COCCO)c(=O)[nH]c1=O`, the inhibition at 50 µg/mL in assay [2] worked out at 50%. The compound also gave an inhibition at 100 µg/mL in assay [3] of 50%.
The compound `CCCCCCCCCCC#Cc1cn(COCCO)c(=O)n(C#CCCCCCCCCCC)c1=O` yielded an Inhibition in assay [1] of 0%.
With `CCCCCCCCC#Cc1cn(COC(CO)CO)c(=O)[nH]c1=O`, in assay [2], the inhibition at 50 µg/mL worked out at 100%. Also, at 10 µg/mL the inhibition in assay [4] was 60%. The same compound returned an inhibition at 100 µg/mL in assay [3] of 100%.
Compound `CCCCCCCCCCC#Cc1cn(COC(CO)CO)c(=O)[nH]c1=O` registered an inhibition at 1 µg/mL in assay [5] of 50%. This compound registered an inhibition at 50 µg/mL in assay [2] of 100%. The inhibition at 10 µg/mL in assay [4] is 80%. Further, the inhibition at 100 µg/mL in assay [3] is 100%.
In the case of `CCc1cn(COCCO)c(=O)[nH]c1=O`, the Inhibition in assay [1] came out at 0%.
The same measure, in the same setting: to `CCCCCC#Cc1cn(COCCO)c(=O)[nH]c1=O` belongs 0%; to `O=c1[nH]c(=O)n(COCCO)cc1F`, 0%; to `O=c1[nH]c(=O)n(COCCO)cc1Br`, 0%.
On the same count and under the same terms, the figure for `[N-]=[N+]=NC(CCl)c1cn(COC(CO)CO)c(=O)[nH]c1=O` (stereo unspecified) is 0%.
`[N-]=[N+]=NC(CCl)c1cn(COCCO)c(=O)[nH]c1=O` (stereo unspecified) returned an inhibition at 50 µg/mL in assay [2] of 100%. The same compound returned an inhibition at 10 µg/mL in assay [4] of 50%. Moreover, at 100 µg/mL the inhibition in assay [3] was 100%.
For the compound `O=c1[nH]c(=O)n(COCCO)cc1[N+](=O)[O-]`, in assay [1], the Inhibition is 0%.
On to `C=C(N=[N+]=[N-])c1cn(COCCO)c(=O)[nH]c1=O`, for which at 50 µg/mL the inhibition in assay [2] was 50%. 10 µg/mL produced 50% inhibition in assay [4]. Moreover, in assay [3], the inhibition at 100 µg/mL is 50%.
`C=C(N=[N+]=[N-])c1cn(COC(CO)CO)c(=O)[nH]c1=O` showed an Inhibition in assay [1] of 0%.
The same measure, in the same setting: the figure for `C=Cc1cn(COCCO)c(=O)[nH]c1=O` is 0%; for `C=Cc1cn(COC(CO)CO)c(=O)[nH]c1=O` it is 0%.
On the same count and under the same terms, the figure for `O=c1[nH]c(=O)n(COC(CO)CO)cc1I` [IODACYCLUR] is 0%.
Consider `CO[C@H]1/C=C/O[C@@]2(C)Oc3c(C)c(O)c4c(O)c(c(/C=N/N5CCN(C)CC5)c(O)c4c3C2=O)NC(=O)/C(C)=C\C=C\[C@H](C)[C@H](O)[C@@H](C)[C@@H](O)[C@@H](C)[C@H](OC(C)=O)[C@@H]1C` [RIFAMPIN], for which the inhibition at 1 µg/mL in assay [5] is 100%.
